# Bioassay records deposited in PubChem by Johns Hopkins Ion Channel Center.
# In the library only some 2.3% were active in any assay of this set; here they are far more common.
# TRPC4 act: activators of mouse TRPC4 channel, primary screen, Fluo4 calcium, HEK293 TRPC4beta/mu-opioid cells. B-score at 10 µM. actives 0.49% (n = 310,000). AID 2237, 2010. Short transient receptor potential channel 4 (Mus musculus), Q9QUQ5. Fluo4 calcium fluorescence; hits give high values;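 active = B-score above 5 SD of library B-scores, and initial fluorescence ratio not above library mean plus 5 SD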;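 note: positive B-score marks a calcium rise read as TRPC4 activation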
#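 System: HEK293 cells stably co-expressing mouse TRPC4beta and mu-opioid receptor; Schedule: Fluo4 dye loading 45 min at room temperature, 110 s recording; Detection: Fluo4 fluorescence, kinetic; Evaluation: B-scored integrated calcium fluorescence ratio; Controls: buffer (low) and maximal DAMGO (high).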
# TRPC6 act: mouse TRPC6 channel activators, primary screen, cell-based, HEK293, membrane potential dye; HEK293-TRPC6 membrane potential dye fluorescence; hits give high values; Short transient receptor potential channel 6 (Mus musculus), Q61143; B-score at 10 µM; actives 0.13% (n = 310,000);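 active = B-score of the integrated fluorescence ratio above library mean plus 3 SD, and starting fluorescence ratio within library mean plus 5 SD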;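 note: higher score means more depolarization so channel activation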
# TRPC4 block: inhibitors of mouse TRPC4 channel, primary screen, Fluo4 calcium, HEK293 TRPC4beta/mu-opioid cells | Short transient receptor potential channel 4 (Mus musculus), Q9QUQ5 | actives 0.39% (n = 300,000) | DAMGO-evoked Fluo4 calcium flux; hits give low values | B-score at 10 µM;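 active = B-score over 3 SD under the library average, no early fluorescence shift, positive overall ratio signal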
#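 Material: HEK293 cells with stable TRPC4beta plus mu-opioid receptor expression; probe or stimulus: DAMGO in two steps, submaximal then maximal; technique: Fluo4 calcium fluorescence by kinetic imaging, 5 s 1 Hz baseline; measure: integrated fluorescence ratio relative to baseline, converted to per-well B score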
# TRPC6 inhibitor: mouse TRPC6 channel inhibitors, primary screen, cell-based, HEK293, membrane potential dye | ACh-evoked depolarization; hits give low values | B-score at 10 µM | actives 1.1% (n = 310,000) | AID 2553, 2010;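 active = B-score under library mean minus 3 SD, initial fluorescence not abnormally high, positive integrated signal ratio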;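 note: B-score derived from integrated fluorescence ratio over the kinetic read; more negative B-score means stronger inhibition of depolarization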
# TRPC4 potent: positive allosteric modulators of TRPC4, primary screen, cell-based, mouse TRPC4beta, HEK293 mu-opioid, Fluo-4 calcium; B-score at 10 µM; actives 0.42% (n = 310,000); Short transient receptor potential channel 4 (Mus musculus), Q9QUQ5; DAMGO EC20, Fluo-4 Ca2+ flux; hits give high values;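 active = B-score of calcium response area above 5 SD of library B-scores, with initial fluorescence ratio within 5 SD of library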;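 note: B-score of integrated fluorescence ratio over time as area under calcium response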
# TRPC4 spec 2: second selectivity test of TRPC6 inhibitors: effect on mouse TRPC4. shares compounds with TRPC6 inhibitor. HEK293 TRPC4/MOR, membrane potential dye fluorescence; channel activated by saturating DAMGO dose. inhibition, % at 10 µM. actives 42% (n = 920). AID 2776;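 active = compounds whose fluorescence signal differed from control wells by over 3 SD, either direction, in both duplicate plates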
# TRPC4 spec: mouse TRPC4 modulation by TRPC6 hits, confirmation, selectivity assay for TRPC6 inhibitor project, cell-based, HEK293 TRPC4/mu-opioid, membrane potential dye; shares compounds with TRPC6 inhibitor; membrane potential fluorescence; actives 61% (n = 920); activity change, negative = inhibition, % at 10 µM;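 active = rise or fall in signal beyond 3 SD of buffer-only wells in both replicate plates, either sign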;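 note: integrated kinetic ratio of fluorescence range over baseline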
# HEK293 MPD ctr 2-1: nonspecific membrane potential effects, parental HEK293, confirmation, counter-screen for TRPC6 inhibitor project, cell-based, second counter screen; shares compounds with TRPC6 inhibitor; parental HEK293 membrane potential dye fluorescence; maximal acetylcholine challenge after compound addition; signal change vs control, % at 10 µM; actives 31% (n = 920); AID 2779, 2010;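 active = membrane potential signal moving either way by over 3 SD of the maximum-effect control, in both duplicate plates, meaning non-specific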
# HEK293 MPD ctr-1: membrane potential modulation in parental HEK293, confirmation, counter-screen for TRPC6 inhibitor project, cell-based; shares compounds with TRPC6 inhibitor; parental HEK293 membrane potential dye fluorescence; membrane potential signal change, % at 10 µM; actives 60% (n = 920); AID 2780, 2010;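 active = membrane potential signal shifting up or down by more than 3 SD of buffer-only wells, on both duplicate plates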
# HEK293 MPD ctr-2: parental HEK293 membrane potential modulation, confirmation, counter-screen for TRPC6 modulator project, cell-based; shares compounds with TRPC6 inhibitor; membrane potential dye fluorescence; membrane potential signal change, % at 10 µM; actives 51% (n = 2,400); AID 488924, 2010;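 active = membrane potential signal moves up or down beyond 5 SD from buffer-only wells, on both duplicate plates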
# HEK293 MPD ctr 2-2: second check of TRPC6 modulator effects in parental HEK293 cells. AID 488926. shares compounds with TRPC6 inhibitor. actives 14% (n = 2,400). inhibition, % at 10 µM. membrane potential dye fluorescence; after compound, maximal acetylcholine stimulation;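 active = membrane potential signal drops by more than 5 SD from the mean control signal, in both duplicate plates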;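 note: plate controls were acetylcholine ECmax control wells for no effect and buffer only wells for full effect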
# TRPC4/MOR mod: TRPC4 modulation by TRPC6 hit compounds, confirmation, selectivity assay for TRPC6 modulator project, cell-based, HEK293 TRPC4/mu-opioid, membrane potential dye, mouse; percent change from control (negative = decrease, positive = increase), % at 10 µM; actives 69% (n = 2,400); membrane potential fluorescence; shares compounds with TRPC6 inhibitor; AID 488927, 2010;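 active = membrane potential signal moved up or down beyond 5 SD of buffer control wells, in both duplicate plates, actives on both sides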;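 note: plate controls were assay buffer wells for no effect and DAMGO maximal-effect wells for full effect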
# TRPC4 ctr inh 2: mouse TRPC4 off-target activity of TRPC6 modulators, second screen. HEK293 TRPC4/mu-opioid, membrane potential dye fluorescence; stimulated with maximal-effect DAMGO. shares compounds with TRPC6 inhibitor. inhibition, % at 10 µM. actives 55% (n = 2,400);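 active = drop in membrane potential signal beyond 5 SD of the control wells in both duplicate plates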;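 note: TRPC4 counter screen for TRPC6 hits run under conditions tuned for TRPC6 not TRPC4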
# TRPC6 inh conf: mouse TRPC6 channel inhibitors, confirmation, HEK293 cells, membrane potential dye, duplicate | actives 43% (n = 3,300) | AID 488960, 2010 | ACh-evoked depolarization | shares compounds with TRPC6 inhibitor | inhibition, % at 10 µM;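 active = fluorescence ratio falls more than 5 SD below the full-stimulation control mean, in both duplicate runs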;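 note: integrated fluorescence ratio of peak minus minimum over baseline after agonist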
# TRPC6 act confirm: mouse TRPC6 channel activators, confirmation, HEK293 cells, membrane potential dye, duplicate. actives 11% (n = 2,800). activation, % at 10 µM. HEK293-TRPC6 membrane potential dye fluorescence, FDSS. shares compounds with TRPC6 inhibitor. AID 488961, 2010;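 active = ratio signal rise beyond 5 SD above unstimulated control wells' mean, seen in both duplicate runs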;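 note: plate controls were buffer EC0 wells for no effect and acetylcholine ECmax response for full effect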
# An asterisk follows results filed as active; i = inactive; . = no result given.
SMILES,TRPC4 act,TRPC6 act,TRPC4 block,TRPC6 inhibitor,TRPC4 potent,HEK293 MPD ctr-2,HEK293 MPD ctr 2-2,TRPC4/MOR mod,TRPC4 ctr inh 2,TRPC6 inh conf,TRPC6 act confirm,others
CCOc1ccc2nc(N3CCCC(C(=O)NCCCN4CC(C)CC(C)C4)C3)sc2c1 (centres undefined),i,i,i,i,i,.,.,.,.,.,.,
CC(C)(C)NCc1cc(Cl)ccc1OCc1cccs1,i,i,i,-8*,i,.,.,.,.,108%*,.,TRPC4 spec 2=40%*;TRPC4 spec=58%*;HEK293 MPD ctr 2-1=30%*;HEK293 MPD ctr-1=32%*
Cc1nc([N+](=O)[O-])cn1CC(=O)c1ccc(OC(F)(F)F)cc1,i,i,i,i,i,.,.,.,.,.,.,
N=c1c(C(=O)NC2CCCCC2)cc2c(=O)n3ccccc3nc2n1Cc1cccnc1,i,i,i,-5.5*,i,-84%*,i,-24%*,30%*,36%*,i,
O=C(Nc1cccc(S(=O)(=O)N2CCCCC2)c1)c1c2c(nc3ccccc13)CCN(Cc1ccccc1)C2,i,i,i,-5.3*,i,i,i,i,i,i,i,
CCOC(=O)C1=C(COc2ccccc2)NC(=O)NC1c1ccc(Cl)cc1 (centres undefined),i,i,i,i,i,.,.,.,.,.,.,
COc1ccc(Cl)cc1N(C(C)C(=O)NC1CCCC1)S(C)(=O)=O (centres undefined),i,i,i,i,i,.,.,.,.,.,.,
O=C(CCN1C(=O)[C@@H]2Cc3ccccc3CN2C1=O)NCc1ccc(Cl)cc1,i,i,i,i,i,.,.,.,.,.,.,
